In series [1] the test system is αvβ6-positive (DX3puroβ6) tumor. The conditions noted are these: DX3puroβ6 xenograft, 1 hour after injection, n = 3/tracer; data for 1 taken from ref 8; cited from earlier work.
For series [2] the test system is unchanged. As to the kind of experiment: Biodistribution in mice bearing paired αvβ6-positive. It is filed as in vivo, male athymic nude mice. The conditions noted are these: for uptake in the αvβ6-positive tumor: DX3puroβ6 xenograft, 1 hour after injection; for uptake in the αvβ6-positive tumor / level of activity in the urine: n = 3/tracer; for level of activity in the urine: male athymic nude mice. Summed up: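 Test compounds were 18F-labeled αvβ6-targeting peptides carrying different prosthetic groups. Radioactivity in healthy tissues and in both tumors was measured 1 h after injection and expressed as % ID/g, the percent of injected radioactive dose per gram of tissue. There were 3 mice per tracer.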

We go through 3 substances from paper PMC2630402 (Journal of medicinal chemistry, 2008).

Read-outs that look alike come from different tables or passages of the source.

With [^18F]FBA-A20FDMV2 [compound 1], the “uptake in the αvβ6-positive tumor” value in series [1] is on record as 0.66 ± 0.09 % ID/g.

On to [^18F]FC5-A20FDMV2 [compound 3], for which the “uptake in the αvβ6-positive tumor” value in series [2] is 1.01±0.09 % ID/g. In addition, the “levels of radioactivity in the kidneys and the liver” value in series [2] (biodistribution, 1 h p.i., compared with 1 and 2) is reported as “moderately increased”. In addition, the “level of activity in the urine” value in series [2] (biodistribution, 1 h p.i.) worked out at 501 ± 332 % ID/g.

With [^18F]FPA-A20FDMV2 [compound 2], the “uptake in the αvβ6-positive tumor” value in series [2] came to 1.18 ± 0.28 % ID/g. Besides, the “level of activity in the urine” value in series [2] (biodistribution, 1 h p.i.) amounted to 311 ± 133 % ID/g.
